Laboratory results: ChEMBL document CHEMBL1152452, “Modifications incorporated in CpG motifs of oligodeoxynucleotides lead to antagonist activity of toll-like receptors 7 and 9” (2009)
The source made the active and inactive calls. The calls are words filed in the database; no cut-off is given here.

What was measured:
Splenocyte [1] = test: Immunostimulatory activity in C57BL/6 mouse splenocytes assessed as induction of IL6 secretion after 24 hrs by sandwich ELISA; type: functional, cell-based
Method in brief: (§1)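 C57BL/6 splenocytes (mice 5–8 weeks) at 5 × 10^6 cells/mL in RPMI complete medium. ODNs dissolved in PBS were added and the cells incubated at 37 °C for 24 h. Supernatant IL-12 or IL-6 was measured by sandwich ELISA. Runs were done two or three times, in duplicate per concentration.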

[2] = target: T1, Toll-like receptor 9 (Mus musculus) (UniProt Q9EQU3); test: Activation of mouse TLR9 expressed in HEK293 cells assessed as NF-kappaB level at 0.3 ug/mL after 18 hrs by reporter gene assay; type: cell-based
T1 sequence (whole entry): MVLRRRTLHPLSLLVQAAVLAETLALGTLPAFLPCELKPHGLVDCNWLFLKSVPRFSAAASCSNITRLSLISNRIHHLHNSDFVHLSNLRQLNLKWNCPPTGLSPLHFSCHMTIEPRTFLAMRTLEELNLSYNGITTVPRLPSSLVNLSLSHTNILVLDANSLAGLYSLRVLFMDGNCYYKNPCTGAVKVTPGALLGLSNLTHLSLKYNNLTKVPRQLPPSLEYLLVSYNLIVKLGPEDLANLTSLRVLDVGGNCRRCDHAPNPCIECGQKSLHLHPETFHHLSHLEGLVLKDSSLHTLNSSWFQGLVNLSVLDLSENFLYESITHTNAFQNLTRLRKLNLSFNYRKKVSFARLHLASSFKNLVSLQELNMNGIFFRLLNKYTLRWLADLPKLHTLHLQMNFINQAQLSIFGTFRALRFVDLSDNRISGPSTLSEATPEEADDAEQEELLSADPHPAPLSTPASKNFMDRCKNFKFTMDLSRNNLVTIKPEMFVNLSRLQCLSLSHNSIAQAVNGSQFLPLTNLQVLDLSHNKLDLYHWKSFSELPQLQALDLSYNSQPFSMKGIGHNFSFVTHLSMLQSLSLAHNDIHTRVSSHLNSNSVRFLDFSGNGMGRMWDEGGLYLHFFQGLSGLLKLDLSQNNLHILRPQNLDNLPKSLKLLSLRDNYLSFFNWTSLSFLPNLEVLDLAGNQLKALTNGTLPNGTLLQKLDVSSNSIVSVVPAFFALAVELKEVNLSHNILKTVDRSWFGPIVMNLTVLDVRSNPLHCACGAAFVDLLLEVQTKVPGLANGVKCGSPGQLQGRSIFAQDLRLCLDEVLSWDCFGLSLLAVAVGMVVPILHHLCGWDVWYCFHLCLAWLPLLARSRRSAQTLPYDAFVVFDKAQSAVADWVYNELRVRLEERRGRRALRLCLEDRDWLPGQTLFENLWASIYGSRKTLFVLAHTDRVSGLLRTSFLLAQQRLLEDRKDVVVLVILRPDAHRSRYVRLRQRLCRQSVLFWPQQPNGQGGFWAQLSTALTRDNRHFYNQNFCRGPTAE
Method in brief: (§2)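 HEK293 cells stably expressing mouse TLR9 were transiently transfected with a SEAP reporter for 6 h, then stimulated with ODN at 0.1, 0.3 or 1 μg/mL for 18 h. Reporter expression is given as fold change in NF-κB activity over medium. Representative of two independent experiments.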

Mus musculus [3] = test: Immunostimulatory activity in C57BL/6 mouse assessed as induction of TNFalpha level in serum at 2 mg/kg, sc after 2 hrs by Luminex multiplex assay; type: functional, organism-based; parameters: dose 2 mg/kg
Method in brief: (§3)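 Female C57BL/6 mice, 5–6 weeks old, n = 3, received a single 2 mg/kg subcutaneous ODN injection in the right flank. Blood was taken by retro-orbital bleeding 2 h later. Naive mice served as baseline. Representative of three experiments.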

Mus musculus [4] = test: Immunostimulatory activity in C57BL/6 mouse assessed as induction of IL10 level in serum at 2 mg/kg, sc after 2 hrs by Luminex multiplex assay; type: functional, organism-based; parameters: dose 2 mg/kg; method in brief: as §3
Mus musculus [5] = test: Immunostimulatory activity in C57BL/6 mouse assessed as induction of MCP1 level in serum at 2 mg/kg, sc after 2 hrs by Luminex multiplex assay; type: functional, organism-based; parameters: dose 2 mg/kg; method in brief: as §3
[6] = target: T1, Toll-like receptor 9 (Mus musculus); test: Activation of mouse TLR9 expressed in HEK293 cells assessed as NF-kappaB level at 1 ug/mL after 18 hrs by reporter gene assay; type: cell-based; method in brief: as §2
Mus musculus [7] = test: Immunostimulatory activity in C57BL/6 mouse assessed as induction of KC level in serum at 2 mg/kg, sc after 2 hrs by Luminex multiplex assay; type: functional, organism-based; parameters: dose 2 mg/kg; method in brief: as §3
Mus musculus [8] = test: Immunostimulatory activity in C57BL/6 mouse assessed as induction of MIP-1alpha level in serum at 2 mg/kg, sc after 2 hrs by Luminex multiplex assay; type: functional, organism-based; parameters: dose 2 mg/kg; method in brief: as §3
Splenocyte [9] = test: Immunostimulatory activity in C57BL/6 mouse splenocytes assessed as induction of IL12 secretion after 24 hrs by sandwich ELISA; type: functional, cell-based; method in brief: as §1
J774 = test: Activation of NF-kappaB in mouse J774 cells at 0.5 ug/ml after 1 hr by EMSA; type: cell-based
Method in brief: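 Murine J774 macrophages in DMEM with 10% FBS and antibiotics, plated at 5×10^6 cells/well. ODNs were given alone or together for 1 h. For inhibition, the agonist ODN at 0.5 μg/mL was co-incubated with the modified ODN at 2.5 μg/mL. Nuclear extracts were resolved by EMSA on native polyacrylamide gels and read by autoradiography.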

Mus musculus [10] = test: Immunostimulatory activity in C57BL/6 mouse assessed as induction of IL12 level in serum at 2 mg/kg, sc after 2 hrs by sandwich ELISA; type: functional, organism-based; parameters: dose 2 mg/kg; method in brief: as §3
[11] = target: T1, Toll-like receptor 9 (Mus musculus); test: Activation of mouse TLR9 expressed in HEK293 cells assessed as NF-kappaB level at 0.1 ug/mL after 18 hrs by reporter gene assay; type: cell-based; method in brief: as §2
Mus musculus [12] = test: Immunostimulatory activity in C57BL/6 mouse assessed as inhibition of 5'-CTATCTGACGTTCTCTGT-3'-induced TNFalpha production in serum at 2 mg/kg, sc administered 24 hrs prior to 5'-CTATCTGACGTTCTCTGT-3' challenge measured after 2 hrs by Luminex multiplex assay; type: functional, organism-based; parameters: dose 2 mg/kg
Method in brief: (§4)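 C57BL/6 mice received 2 mg/kg ODN sc in one flank. After 24 h, the TLR9 agonist ODN was given at 0.5 mg/kg sc in the opposite flank. Blood was drawn 2 h later and serum cytokines/chemokines were quantified by Luminex multiplex assay. Percent inhibition was taken against the agonist alone. Representative of three experiments.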

Mus musculus [13] = test: Immunostimulatory activity in C57BL/6 mouse assessed as inhibition of 5'-CTATCTGACGTTCTCTGT-3'-induced KC production in serum at 2 mg/kg, sc administered 24 hrs prior to 5'-CTATCTGACGTTCTCTGT-3' challenge measured after 2 hrs by Luminex multiplex assay; type: functional, organism-based; parameters: dose 2 mg/kg; method in brief: as §4
Splenocyte [14] = test: Immunostimulatory activity in C57BL/6 mouse splenocytes assessed as induction of IL6 secretion at 2 to 10 ug/ml after 24 hrs by sandwich ELISA; type: functional, cell-based; method in brief: as §1
Mus musculus [15] = test: Immunostimulatory activity in C57BL/6 mouse assessed as inhibition of 5'-CTATCTGACGTTCTCTGT-3'-induced IL10 production in serum at 2 mg/kg, sc administered 24 hrs prior to 5'-CTATCTGACGTTCTCTGT-3' challenge measured after 2 hrs by Luminex multiplex assay; type: functional, organism-based; parameters: dose 2 mg/kg; method in brief: as §4
Mus musculus [16] = test: Immunostimulatory activity in C57BL/6 mouse assessed as inhibition of 5'-CTATCTGACGTTCTCTGT-3'-induced MIP-1alpha production in serum at 2 mg/kg, sc administered 24 hrs prior to 5'-CTATCTGACGTTCTCTGT-3' challenge measured after 2 hrs by Luminex multiplex assay; type: functional, organism-based; parameters: dose 2 mg/kg; method in brief: as §4
Mus musculus [17] = test: Immunostimulatory activity in C57BL/6 mouse assessed as inhibition of 5'-CTATCTGACGTTCTCTGT-3'-induced MCP1 production in serum at 2 mg/kg, sc administered 24 hrs prior to 5'-CTATCTGACGTTCTCTGT-3' challenge measured after 2 hrs by Luminex multiplex assay; type: functional, organism-based; parameters: dose 2 mg/kg; method in brief: as §4
Splenocyte [18] = test: Immunostimulatory activity in C57BL/6 mouse splenocytes assessed as induction of IL12 secretion at 2 to 10 ug/ml after 24 hrs by sandwich ELISA; type: functional, cell-based; method in brief: as §1

Activity [2] | Activity [6] | Activity [11] | SMILES | Activity (Splenocyte [1]) | Activity (Mus musculus [3]) | Activity (Mus musculus [4]) | Activity (Mus musculus [5]) | Activity (Mus musculus [7]) | Activity (Mus musculus [8]) | Activity (Splenocyte [9]) | Activity (J774) | Activity (Mus musculus [10]) | Activity (Mus musculus [12]) | Activity (Mus musculus [13]) | Activity (Splenocyte [14]) | Activity (Mus musculus [15]) | Activity (Mus musculus [16]) | Activity (Mus musculus [17]) | Activity (Splenocyte [18])
Active | Active | Active | Cc1cn([C@H]2C[C@H](OP(=O)(S)OC[C@H]3O[C@@H](n4ccc(N)nc4=O)C[C@@H]3OP(=O)(S)OC[C@H]3O[C@@H](n4cc(C)c(=O)[nH]c4=O)C[C@@H]3OP(=O)(S)OC[C@H]3O[C@@H](n4cnc5c(=O)[nH]c(N)nc54)C[C@@H]3OP(=O)(S)OC[C@H]3O[C@@H](n4cc(C)c(=O)[nH]c4=O)C[C@@H]3O)[C@@H](COP(=O)(S)O[C@H]3C[C@H](n4ccc(N)nc4=O)O[C@@H]3COP(=O)(S)O[C@H]3C[C@H](n4cc(C)c(=O)[nH]c4=O)O[C@@H]3COP(=O)(S)O[C@H]3C[C@H](n4cc(C)c(=O)[nH]c4=O)O[C@@H]3COP(=O)(S)O[C@H]3C[C@H](n4cnc5c(=O)[nH]c(N)nc54)O[C@@H]3COP(=O)(S)O[C@H]3C[C@H](n4ccc(N)nc4=O)O[C@@H]3COP(=O)(S)O[C@H]3C[C@H](n4cnc5c(N)ncnc54)O[C@@H]3COP(=O)(S)O[C@H]3C[C@H](n4cnc5c(=O)[nH]c(N)nc54)O[C@@H]3COP(=O)(S)O[C@H]3C[C@H](n4cc(C)c(=O)[nH]c4=O)O[C@@H]3COP(=O)(S)O[C@H]3C[C@H](n4ccc(N)nc4=O)O[C@@H]3COP(=O)(S)O[C@H]3C[C@H](n4cc(C)c(=O)[nH]c4=O)O[C@@H]3COP(=O)(S)O[C@H]3C[C@H](n4cnc5c(N)ncnc54)O[C@@H]3COP(=O)(S)O[C@H]3C[C@H](n4cc(C)c(=O)[nH]c4=O)O[C@@H]3COP(=O)(S)O[C@H]3C[C@H](n4ccc(N)nc4=O)O[C@@H]3CO)O2)c(=O)[nH]c1=O (some centres not stated) | Dose-dependent effect | Active | Active | Active | Active | Active | Dose-dependent effect | Active | Active |  |  |  |  |  |  | 
inactive | inactive | inactive | Cc1cn([C@H]2C[C@H](OP(=O)(S)OC[C@H]3O[C@@H](n4ccc(N)nc4=O)C[C@@H]3OP(=O)(S)OC[C@H]3O[C@@H](n4cc(C)c(=O)[nH]c4=O)C[C@@H]3OP(=O)(S)OC[C@H]3O[C@@H](n4cc(C)c(=O)[nH]c4=O)C[C@@H]3OP(=O)(S)OC[C@H]3O[C@@H](n4ccc(N)nc4=O)C[C@@H]3OP(=O)(S)OC[C@H]3O[C@@H](n4cc(C)c(=O)[nH]c4=O)C[C@@H]3OP(=O)(S)OC[C@H]3O[C@@H](n4ccc(N)nc4=O)C[C@@H]3OP(=O)(S)OC[C@H]3O[C@@H](n4cc(C)c(=O)[nH]c4=O)C[C@@H]3OP(=O)(S)OC[C@H]3O[C@@H](n4cnc5c(=O)[nH]c(N)nc54)C[C@@H]3OP(=O)(S)OC[C@H]3O[C@@H](n4cc(C)c(=O)[nH]c4=O)C[C@@H]3O)[C@@H](COP(=O)(S)O[C@H]3C[C@H](n4cnc5c(N)ncnc54)O[C@@H]3COP(=O)(S)O[C@H]3C[C@H](n4cnc5c(=O)[nH]c(N)nc54)O[C@@H]3COP(=O)(S)O[C@H]3C[C@H](n4cc(C)c(=O)[nH]c4=O)O[C@@H]3COP(=O)(S)O[C@H]3C[C@H](n4ccc(N)nc4=O)O[C@@H]3COP(=O)(S)O[C@H]3C[C@H](n4cc(C)c(=O)[nH]c4=O)O[C@@H]3COP(=O)(S)O[C@H]3C[C@H](n4cnc5c(N)ncnc54)O[C@@H]3COP(=O)(S)O[C@H]3C[C@H](n4cc(C)c(=O)[nH]c4=O)O[C@@H]3COP(=O)(S)O[C@H]3C[C@H](n4ccc(N)nc4=O)O[C@@H]3CO)O2)c(=O)nc1N (some centres not stated) |  |  |  |  |  |  |  |  |  | Active | Active | inactive | Active | Active | Active | inactive
